An excerpt weighted towards active compounds, which were near 1.3% of everything screened.
RBBP9 inhibitor: blocks human serine hydrolase RBBP9; actives 0.2% (n = 220,000); AID 1515; recombinant RBBP9, FP-Rh probe fluorescence polarization; inhibition, % at 7.94 µM;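 active means inhibition above the campaign mean of all tested compounds plus 3 SD, cut at about 14% in these data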
Target sequence (O75884 whole entry, looked up): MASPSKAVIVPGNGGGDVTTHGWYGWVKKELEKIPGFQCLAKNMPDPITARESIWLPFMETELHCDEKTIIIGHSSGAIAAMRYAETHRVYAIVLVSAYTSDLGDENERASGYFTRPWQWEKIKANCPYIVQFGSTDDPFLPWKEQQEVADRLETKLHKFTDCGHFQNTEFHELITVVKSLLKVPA
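Test system – recombinant human RBBP9 · Input – RBBP9 2.5 µM in dispensing solution, pre-mixing · Medium – Tris buffer pH 8.0, NaCl, Pluronic · Schedule – preincubation 30 min plus labeling 45 min at 25 °C · Measured by – fluorescence polarization · Measure – % inhibition · Controls – DMSO and no-protein wells · Replicates – one well per compound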
PAD4 inh: inhibitors of human PAD4; recombinant PAD4, RCA probe fluorescence polarization; inhibition, % at 6.36 µM; actives 0.41% (n = 330,000);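 active means percent inhibition above a cutoff equal to the mean of all tested compounds plus 3 SD, cut at about 15% in these data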
LYPLA2 inh: counter-screen for PME1 inhibitors: inhibitors of human LYPLA2 | O95372 | inhibition, % at 5.9 µM | actives 0.38% (n = 320,000) | recombinant LYPLA2, FP-Rh probe fluorescence polarization;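 active means inhibition above the screen-wide mean plus 3 SD, limit set per campaign, cut at about 26% in these data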
Target sequence (O95372 whole entry, looked up): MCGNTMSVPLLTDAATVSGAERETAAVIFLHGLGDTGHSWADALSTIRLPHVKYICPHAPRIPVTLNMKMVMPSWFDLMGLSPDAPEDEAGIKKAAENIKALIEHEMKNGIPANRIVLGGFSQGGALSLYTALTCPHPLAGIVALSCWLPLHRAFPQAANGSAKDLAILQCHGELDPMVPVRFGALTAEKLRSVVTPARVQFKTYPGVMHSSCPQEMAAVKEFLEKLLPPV
PME-1 primary: blocks human protein phosphatase methylesterase 1 | Q9Y570 | recombinant PME-1, FP-Rh probe fluorescence polarization | inhibition, % at 5.9 µM | actives 0.53% (n = 320,000);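 active means inhibition above the campaign mean of all compounds plus 3 SD, cut at about 26% in these data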;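 further: competitive labeling of PME-1 active site by serine hydrolase directed probe; inhibitors block probe labeling so polarization falls and inhibition rises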
Fam108B counter: Fam108B inhibition, counter-screen for RBBP9 inhibitors. recombinant Fam108B, FP-Rh probe fluorescence polarization. actives 0.33% (n = 300,000). inhibition, % at 9.51 µM;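 active means inhibition above the screen mean inhibition plus 3 SD, computed separately per campaign, cut at about 18% in these data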;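 further: inhibitors lower polarization as less probe binds the enzyme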
LYPLA1 inh: LYPLA1 (human) inhibition in PME1 counter-screen. O75608. inhibition, % at 5.9 µM. recombinant LYPLA1, FP-Rh probe fluorescence polarization. actives 0.16% (n = 320,000). AID 2174;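 active means inhibition above the mean of all tested compounds plus 3 SD, set per campaign, cut at about 14% in these data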;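 further: inhibitors block serine hydrolase probe labeling of LYPLA1 so polarization falls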
Fam108b confirm: confirmation of mouse Fam108b serine hydrolase inhibitors. shares compounds with Fam108B counter. recombinant Fam108b, FP-Rh probe fluorescence polarization. inhibition, % at 9.51 µM. actives 44% (n = 930);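 active means inhibition above a limit from the primary screen, the mean over all compounds plus 3 SD, cut at about 19% in these data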;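 further: inhibitors free the probe so polarization falls as inhibition rises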
Fam108b inh: mouse ABHD17B inhibition. inhibition, % at 20 µM. AID 588649. shares compounds with Fam108B counter. recombinant Fam108b, gel-based ABPP, fluorophosphonate probe. actives 44% (n = 260); in the data active means inhibition above about 40%
Numbers stand for hits; – = inactive; · = not tested or not shown.

SMILES	RBBP9 inhibitor	PAD4 inh	LYPLA2 inh	PME-1 primary	Fam108B counter	LYPLA1 inh	Fam108b confirm	others
N#Cc1c(N2CCN(c3ccc(F)cc3)CC2)nc(N)c2c(N)nc3c(c12)CC(=O)N3C1CC1	–	·	·	·	·	·	·
CC(C)Oc1cccc(C(=O)C2CCCN(C(=O)c3cncs3)C2)c1 (stereo not drawn)	·	–	–	–	–	–	·
COc1ccc(C(=O)NC(=S)N2CCN(C)CC2)cc1Br	–	–	–	–	46.9	–	–
Cc1ccc(NC(=O)/C(C#N)=C(\N)C(Cl)(Cl)Cl)nc1	–	–	–	–	20.6	–	23.0
CC(C)(CNC(=O)c1cc2c(s1)CCCC2)N1CCOCC1	·	–	–	–	–	–	·
O=C(Nc1ccc(-c2csc(Nc3ccccc3)n2)cc1)c1ccccc1	·	–	–	–	–	–	·
Cc1c2ccccc2nc2c(F)c(NCCO)c(F)c(F)c12	–	–	–	–	19	–	–
C(=N\N1CCN(Cc2ccccc2)CC1)/c1ccc(-c2ccccc2)cc1	–	–	–	–	–	–	·
Cn1c(=O)oc2cc(S(=O)(=O)N3CCC(C(=O)N4CCN(c5ccccc5)CC4)CC3)ccc21	–	–	–	–	–	–	·
Cc1ccc(N2C(=O)C3CCC(C)(C2=O)C3(C)C)cc1 (stereo not drawn)	–	–	–	–	–	–	·
Oc1cccc2cc3cccc(O)c3c(O)c12	–	–	–	–	25.1	–	–	Fam108b inh=55.0
O=C(CCCN1C(=O)/C(=C\c2ccco2)SC1=S)Nc1ccc(O)cc1C(=O)O	·	–	–	–	19.6	–	–
Cc1ccc(NC(=O)COC(=O)Cc2ccc(Br)cc2)cc1S(=O)(=O)N1CCOCC1	·	–	·	·	·	·	·
Cc1cc(C)cc(Nc2nc(-c3ccc(S(=O)(=O)N4CCCC4)cc3)cs2)c1	–	–	–	–	24.1	–	–
CCC(=O)c1ccc(CCCCCC(=O)O)s1	–	–	–	–	–	–	·
Cc1cc(C)c2[nH]c(=O)c(CN(Cc3cccs3)C(=S)NCC3CCCO3)cc2c1 (stereo not drawn)	–	–	–	–	–	–	·
O=[N+]([O-])c1cc(Cl)cc(C=NNC(=S)Nc2cc(S(=O)(=O)N3CCOCC3)ccc2Cl)c1O	·	·	·	·	·	·	·	Fam108b inh=–
O=C(C1COc2ccccc2O1)N1CCN(c2ccccc2O)CC1 (stereo not drawn)	·	–	–	–	·	–	·
CCOc1ccccc1Nc1nc(-c2sc(NC(=O)c3ccc([N+](=O)[O-])cc3)nc2C)cs1	–	–	–	–	22.1	–	24.5
Cc1nc(C/C(=N\N)c2ccc(O)cc2O)cs1	–	–	–	–	–	–	·
Cc1ccc(NC(=O)COC(=O)C2=NN(c3ccccc3)C(=O)CC2)c(Br)c1	·	–	–	–	·	–	·
COc1ccc(-c2cc(-c3ccccc3O)[nH]n2)cc1OC	–	–	–	–	–	–	·
Oc1oc(-c2ccccc2Br)nc1C=Nc1ccc(Br)cn1	–	–	–	–	–	–	·
COc1ccc(OC)c(/C=N/NC(=O)c2cc3c(OC)c(OC)ccc3[nH]2)c1	–	–	–	31.0	18.8	–	–
N#C/C(=C\c1coc2ccc(O)cc2c1=O)C(=O)Nc1nc2ccccc2s1	–	–	–	–	44	–	–
O=c1oc2cc(O)ccc2cc1-c1nc2c(s1)CCc1ccccc1-2	–	–	–	–	22.4	–	23.4
O=[N+]([O-])c1ccc(O)c(-c2nc(-c3ccccc3)c(-c3cccs3)[nH]2)c1	–	–	–	–	26	–	–
Cc1cccc(C)c1NC(=O)CSc1nnc(-c2ccco2)c(-c2ccco2)n1	–	–	–	–	26	–	–
CC1Cc2cc(S(=O)(=O)N3CCC(C(=O)N4CCCCC4)CC3)ccc2N1C(=O)C1CC1 (stereo not drawn)	·	–	–	–	–	–	·
N#Cc1ccc2[nH]cc(CCO)c2c1	·	–	–	–	–	–	·
